# Test results published in ChEMBL document CHEMBL2346664, “Synthesis, characterization and in vitro anticancer evaluation of novel 1,2,4-triazolin-3-one derivatives” (2013).
# Legend:
# Type in all cases: functional
# RXF 393 = experiment: Growth inhibition of human RXF393 cells assessed as cell growth at 10 '-8 M after 48 hrs by sulforhodamine B assay; settings: RXF 393, 48 h, read-out: Activity
# A549 = experiment: Growth inhibition of human A549 cells assessed as cell growth at 10 '-6 M after 48 hrs by sulforhodamine B assay; settings: A549, 48 h, read-out: Activity
# How it was run: (§1)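 Percent growth at each of the five concentrations of the 48 h continuous-exposure NCI SRB screen. Drug stocks were in DMSO at 400× the top final concentration and diluted in medium with gentamicin. Growth was calculated as [(Ti-Tz)/(C-Tz)]×100 when Ti ≥ Tz, or [(Ti-Tz)/Tz]×100 when Ti < Tz. Tz plates were fixed at drug addition; untreated wells served as control. Absorbance was read at 515 nm.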
# OVCAR-4 [1] = experiment: Growth inhibition of human OVCAR4 cells assessed as cell growth at 10 '-6 M after 48 hrs by sulforhodamine B assay; settings: OVCAR-4, 48 h, read-out: Activity
# MCF7 = experiment: Growth inhibition of human MCF7 cells assessed as cell growth at 10 '-8 M after 48 hrs by sulforhodamine B assay; settings: MCF7, 48 h, read-out: Activity
# T47D = experiment: Growth inhibition of human T47D cells assessed as growth inhibition at 10 uM after 48 hrs by sulforhodamine B assay; settings: read-out: GI
# SF-268 = experiment: Growth inhibition of human SF268 cells assessed as cell growth at 10 '-4 M after 48 hrs by sulforhodamine B assay; settings: SF-268, 48 h, read-out: Activity
# HOP-92 [2] = experiment: Growth inhibition of human HOP92 cells assessed as cell growth at 10 '-8 M after 48 hrs by sulforhodamine B assay; settings: HOP-92, 48 h, read-out: Activity
# HOP-62 = experiment: Growth inhibition of human HOP62 cells assessed as growth inhibition at 10 uM after 48 hrs by sulforhodamine B assay; settings: HOP-62, 48 h, read-out: GI
# TK-10 [3] = experiment: Growth inhibition of human TK10 cells after 48 hrs by sulforhodamine B assay; settings: TK-10, 48 h
# TK-10 [4] = experiment: Growth inhibition of human TK10 cells assessed as growth inhibition at 10 uM after 48 hrs by sulforhodamine B assay; settings: TK-10, 48 h, read-out: GI
# TK-10 [5] = experiment: Growth inhibition of human TK10 cells assessed as cell growth at 10 '-4 M after 48 hrs by sulforhodamine B assay; settings: TK-10, 48 h, read-out: Activity
# MOLT-4 [6] = experiment: Growth inhibition of human MOLT4 cells assessed as cell growth at 10 '-8 M after 48 hrs by sulforhodamine B assay; settings: MOLT-4, 48 h, read-out: Activity
# CAKI-1 = experiment: Growth inhibition of human CAKI-1 cells assessed as cell growth at 10 '-5 M after 48 hrs by sulforhodamine B assay; settings: CAKI-1, 48 h, read-out: Activity; how it was run: as §1
# MOLT-4 [7] = experiment: Growth inhibition of human MOLT4 cells assessed as growth inhibition at 10 uM after 48 hrs by sulforhodamine B assay; settings: MOLT-4, 48 h, read-out: GI
# SW-620 = experiment: Growth inhibition of human SW620 cells assessed as cell growth at 10 '-4 M after 48 hrs by sulforhodamine B assay; settings: SW-620, 48 h, read-out: Activity
# Malme-3M = experiment: Growth inhibition of human MALME-3M cells assessed as cell growth at 10 '-6 M after 48 hrs by sulforhodamine B assay; settings: read-out: Activity
# OVCAR-4 [8] = experiment: Growth inhibition of human OVCAR4 cells assessed as cell growth at 10 '-4 M after 48 hrs by sulforhodamine B assay; settings: OVCAR-4, 48 h, read-out: Activity
# BT-549 = experiment: Growth inhibition of human BT549 cells assessed as cell growth at 10 '-8 M after 48 hrs by sulforhodamine B assay; settings: BT-549, 48 h, read-out: Activity; how it was run: as §1
# HOP-92 [9] = experiment: Growth inhibition of human HOP92 cells after 48 hrs by sulforhodamine B assay; settings: HOP-92, 48 h
# How it was run: (§2)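 NCI 60-cell-line five-dose screen. Cells were plated at 5,000–40,000/well by doubling time and grown 24 h at 37 °C, 5% CO2. Time-zero plates were TCA-fixed. Drug from DMSO stock was tested at 0.01, 0.1, 1, 10 and 100 µM final for 48 h continuous exposure. Read-out was SRB at 515 nm. GI50 is the concentration giving 50% reduction in net protein increase versus untreated control.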
# UACC-257 = experiment: Growth inhibition of human UACC257 cells assessed as cell growth at 10 '-4 M after 48 hrs by sulforhodamine B assay; settings: UACC-257, 48 h, read-out: Activity
# M14 = experiment: Growth inhibition of human M14 cells assessed as cell growth at 10 '-5 M after 48 hrs by sulforhodamine B assay; settings: M14, 48 h, read-out: Activity
# NCI-H23 [10] = experiment: Growth inhibition of human NCI-H23 cells assessed as cell growth at 10 '-8 M after 48 hrs by sulforhodamine B assay; settings: NCI-H23, 48 h, read-out: Activity
# MOLT-4 [11] = experiment: Growth inhibition of human MOLT4 cells assessed as cell growth at 10 '-7 M after 48 hrs by sulforhodamine B assay; settings: MOLT-4, 48 h, read-out: Activity
# [12] = Growth inhibition of human HCC2998 cells assessed as cell growth at 10 '-7 M after 48 hrs by sulforhodamine B assay; settings: HCC 2998, 48 h, read-out: Activity
# OVCAR-8 = experiment: Growth inhibition of human OVCAR8 cells assessed as cell growth at 10 '-6 M after 48 hrs by sulforhodamine B assay; settings: OVCAR-8, 48 h, read-out: Activity
# MDA-MB-231 = experiment: Growth inhibition of human MDA-MB-231 cells after 48 hrs by sulforhodamine B assay; settings: MDA-MB-231, 48 h; how it was run: as §2
# UACC-62 = experiment: Growth inhibition of human UACC62 cells assessed as cell growth at 10 '-7 M after 48 hrs by sulforhodamine B assay; settings: UACC-62, 48 h, read-out: Activity
# NCI-H23 [13] = experiment: Growth inhibition of human NCI-H23 cells assessed as cell growth at 10 '-7 M after 48 hrs by sulforhodamine B assay; settings: NCI-H23, 48 h, read-out: Activity
# SK-MEL-2 = experiment: Growth inhibition of human SK-MEL-2 cells assessed as cell growth at 10 '-5 M after 48 hrs by sulforhodamine B assay; settings: SK-MEL-2, 48 h, read-out: Activity
# [14] = Growth inhibition of human EKVX cells assessed as growth inhibition at 10 uM after 48 hrs by sulforhodamine B assay; settings: read-out: GI
# PC-3 = experiment: Growth inhibition of human PC3 cells assessed as growth inhibition at 10 uM after 48 hrs by sulforhodamine B assay; settings: PC-3, 48 h, read-out: GI
# HCT-116 = experiment: Growth inhibition of human HCT116 cells assessed as growth inhibition at 10 uM after 48 hrs by sulforhodamine B assay; settings: HCT-116, 48 h, read-out: GI
# [15] = read-out: LD50 (the source's name)
structure (smiles),measurement,setting,value
Cc1cc(=O)oc2cc(OCCn3c(C)nn(-c4ccc(Cl)cc4)c3=O)ccc12,growth at 0.01 µM,RXF 393,95%
same,growth at 1 µM,A549,96%
same,growth at 1 µM,OVCAR-4 [1],88%
same,growth at 0.01 µM,MCF7,98%
same,inhibition of growth at 10 µM,T47D,52.6%
same,growth at 100 µM,SF-268,36%
same,growth at 0.01 µM,HOP-92 [2],87%
same,inhibition of growth at 10 µM,HOP-62,72.7%
same,GI50,TK-10 [3],1340 nM
same,TGI,TK-10 [3],8840 nM
same,CC50,TK-10 [3]; [15],> 1000 nM
same,inhibition of growth at 10 µM,TK-10 [4],40.4%
same,growth at 100 µM,TK-10 [5],-3%
same,growth at 0.01 µM,MOLT-4 [6],104%
same,growth at 10 µM,CAKI-1,54%
same,inhibition of growth at 10 µM,MOLT-4 [7],62.4%
same,growth at 100 µM,SW-620,25%
same,growth at 1 µM,Malme-3M,82%
same,growth at 100 µM,OVCAR-4 [8],40%
same,growth at 0.01 µM,BT-549,105%
same,GI50,HOP-92 [9],1610 nM
same,TGI,HOP-92 [9],> 1000 nM
same,CC50,HOP-92 [9]; [15],> 1000 nM
same,growth at 100 µM,UACC-257,53%
same,growth at 10 µM,M14,22%
same,growth at 0.01 µM,NCI-H23 [10],98%
same,growth at 0.1 µM,MOLT-4 [11],109%
same,growth at 0.1 µM,[12],91%
same,growth at 1 µM,OVCAR-8,97%
same,GI50,MDA-MB-231,4530 nM
same,TGI,MDA-MB-231,> 1000 nM
same,CC50,MDA-MB-231; [15],> 1000 nM
same,growth at 0.1 µM,UACC-62,90%
same,growth at 0.1 µM,NCI-H23 [13],91%
same,growth at 10 µM,SK-MEL-2,62%
same,inhibition of growth at 10 µM,[14],41.3%
same,inhibition of growth at 10 µM,PC-3,51.5%
same,inhibition of growth at 10 µM,HCT-116,84.9%
